Results reported in ChEMBL document CHEMBL3580658, “Bisthiodiketopiperazines and Acorane Sesquiterpenes Produced by the Marine-Derived Fungus Penicillium adametzioides AS-53 on Different Culture Media” (J Nat Prod, 2015).
≈ marks a conversion by molar mass, not a printed value.

Tests used:
[1] = system: SW480; assay: Cytotoxicity against human SW480 cells by tetrazolium salt based quantitative colorimetric assay; assay type: functional, cell-based
[2] = system: HeLa; assay: Cytotoxicity against human HeLa cells by tetrazolium salt based quantitative colorimetric assay; assay type: functional, cell-based
[3] = Cytotoxicity against human HuH7 cells by tetrazolium salt based quantitative colorimetric assay; assay type: functional, cell-based; conditions: Huh-7
[4] = system: HepG2; assay: Cytotoxicity against human HepG2 cells by tetrazolium salt based quantitative colorimetric assay; assay type: functional, cell-based
[5] = system: Vibrio parahaemolyticus; assay: Antimicrobial activity against Vibrio parahaemolyticus QDIO-8 by XTT assay; assay type: functional
Procedure, shortened: (§1)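 Bacterial panel of two human-pathogenic and seven aquacultural strains, run by a previously described method. Chloramphenicol served as the positive control against bacteria.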

[6] = system: Staphylococcus aureus; assay: Antimicrobial activity against Staphylococcus aureus EMBLC-2 by XTT assay; assay type: functional; procedure, shortened: as §1
[7] = Cytotoxicity against mouse LM3 cells by tetrazolium salt based quantitative colorimetric assay; assay type: functional, cell-based
[8] = system: U-251; assay: Cytotoxicity against human U251 cells by tetrazolium salt based quantitative colorimetric assay; assay type: functional, cell-based
[9] = system: Gaeumannomyces graminis; assay: Antimicrobial activity against Gaeumannomyces graminis QDAU-3 by XTT assay; assay type: functional
Procedure, shortened: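 Plant-pathogenic fungus strain QDAU-3 was obtained from Qingdao Agricultural University and tested by a previously described method. Amphotericin B was the positive control against fungi.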

[10] = system: MCF7; assay: Cytotoxicity against human MCF7 cells by tetrazolium salt based quantitative colorimetric assay; assay type: functional, cell-based
[11] = system: A549; assay: Cytotoxicity against human A549 cells by tetrazolium salt based quantitative colorimetric assay; assay type: functional, cell-based
[12] = system: Artemia salina; assay: Cytotoxicity in brine shrimp; assay type: functional; conditions: read-out: LD50 (the source's name)
[13] = system: Aeromonas hydrophila; assay: Antimicrobial activity against Aeromonas hydrophila QDIO-1 by XTT assay; assay type: functional; procedure, shortened: as §1
[14] = system: Vibrio harveyi; assay: Antimicrobial activity against Vibrio harveyi QDIO-7 by XTT assay; assay type: functional; procedure, shortened: as §1
[15] = Cytotoxicity against human L02 cells by tetrazolium salt based quantitative colorimetric assay; assay type: functional, cell-based
[16] = system: DU-145; assay: Cytotoxicity against human DU145 cells by tetrazolium salt based quantitative colorimetric assay; assay type: functional, cell-based
[17] = Cytotoxicity against human SGC7901 cells by tetrazolium salt based quantitative colorimetric assay; assay type: functional, cell-based; conditions: SGC-7901
[18] = system: NCI-H446; assay: Cytotoxicity against human NCI-H446 cells by tetrazolium salt based quantitative colorimetric assay; assay type: functional, cell-based
[19] = system: SW1990; assay: Cytotoxicity against human SW1990 cells by tetrazolium salt based quantitative colorimetric assay; assay type: functional, cell-based

Row | SMILES | IC50 [1] [µM] | IC50 [2] [µM] | IC50 [3] [µM] | IC50 [4] [µM] | MIC [5] [µg/mL] | MIC [6] [µg/mL] | IC50 [7] [µM] | IC50 [8] [µM] | MIC [9] [µg/mL] | IC50 [10] [µM] | IC50 [11] [µM] | LC50 [12] [µM] | MIC [13] [µg/mL] | MIC [14] [µg/mL] | IC50 [15] [µM] | IC50 [16] [µM] | IC50 [17] [µM] | IC50 [18] [µM] | IC50 [19] [µM]
1 | COc1ccc([C@@H]2SS[C@@]34C[C@]5(O)[C@H](Cl)C=C[C@@H](O)[C@@H]5ON3C(=O)[C@@H]2N(C)C4=O)c(O)c1OC | > 10 | > 10 | > 10 | > 10 | 8 (≈ 15.1 µM) | 8 (≈ 15.1 µM) | > 10 | > 10 | 16 (≈ 30.1 µM) | > 10 | > 10 | 4.8 | 8 (≈ 15.1 µM) | 32 (≈ 60.3 µM) | > 10 | > 10 | > 10 | > 10 | > 10
2 | COc1ccc([C@@H]2SS[C@@]34C[C@]5(O)[C@H](O)C=C[C@@H](O)[C@@H]5ON3C(=O)[C@@H]2N(C)C4=O)c(O)c1OC | > 10 | > 10 | > 10 | > 10 | – | 64 (≈ 125 µM) | > 10 | > 10 | – | > 10 | > 10 | – | – | – | > 10 | > 10 | > 10 | > 10 | > 10
3 | C=C(C)[C@H]1[C@H](OC(C)=O)C[C@H](C)[C@@]12CC=C(C)[C@@H](O)C2 | > 10 | > 10 | > 10 | > 10 | – | – | > 10 | > 10 | – | > 10 | > 10 | – | – | – | > 10 | > 10 | > 10 | > 10 | > 10
4 | C=C(C)[C@H]1[C@H](OC(C)=O)C[C@H](C)[C@@]12CC=C(CO)[C@@H](O)C2 | > 10 | > 10 | > 10 | > 10 | – | – | > 10 | > 10 | – | > 10 | > 10 | – | – | – | > 10 | > 10 | > 10 | 5 | > 10
5 | COc1cc2c(c(OC)c1OC)-c1ccc(OC)c(=O)cc1[C@@H](NC(C)=O)CC2 [COLCHICINE] | – | – | – | – | – | – | – | – | – | – | – | 8.1 | – | – | – | – | – | – | –
